Experimental data: ChEMBL document CHEMBL1145129, “Design, synthesis, and anticancer properties of 4,4'-dihydroxybenzophenone-2,4-dinitrophenylhydrazone and analogues” (J Med Chem, 2003); call rule not given here
Values after ≈ are worked out from the molar mass of the structure shown.

Tests used:
[1] = system: Melanoma tumor cell line; assay: In vitro cytotoxicity against Human melanoma tumor cells; Not available.; type: functional, cell-based
How it was run: (§1)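 Fresh surgical human tumor specimens minced to ≤0.1 mm fragments in RPMI-1640 with 10% FBS, streptomycin and penicillin (10⁶–10⁸ cells/mL), explanted into slide flasks. Exposed 24 h at 37 °C, 5% CO₂, to test agent 0.1–20 μg/mL (≥5 doses over 3 logs), in duplicate. Washed, recultured 7–14 days, fixed, HPF cell counts vs control; IC50 (SD) from percent growth.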

[2] = species: Homo sapiens; assay: In vitro cytotoxicity against Human lung tumor cells.; type: functional; how it was run: as §1
[3] = In vitro cytotoxicity in Human breast tumor cells; type: functional, cell-based; how it was run: as §1
[4] = system: Colon carcinoma cell; assay: In vitro cytotoxicity was tested in human colon tumor cells; type: functional, cell-based; how it was run: as §1
[5] = system: MDA-MB-435; assay: In vitro cytotoxicity in MDA-MB-435 cell line; type: functional, cell-based; details: Homo sapiens
How it was run: (§2)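 Established tumor lines kept in RPMI-1640 with 10% fetal calf serum and penicillin/streptomycin at 36 °C, 10% CO₂. Seeded 2000–3000 cells/well; hydrazone-containing medium added after 18 h, then 36 h further culture. Viable cells read by MTT absorbance at 570 nm; cytostasis (%) = (1 − A_treated/A_control) × 100.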

[6] = In vitro cytotoxicity in K 1735 M2 cell line; type: functional
[7] = In vitro cytotoxicity in KM 12 SM cell line; type: functional; details: Homo sapiens, KM12
How it was run: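 Established lines kept in RPMI-1640 with 10% fetal calf serum and penicillin/streptomycin at 36 °C, 10% CO₂. Cells seeded at 2000–3000 cells/well, hydrazones added at several concentrations after 18 h, and exposed a further 36 h. Viable cells read by MTT absorbance at 570 nm; cytostasis (%) = (1 − A/B)×100 against untreated control.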

[8] = In vitro cytotoxicity in KM 12 C cell line; type: functional; details: Homo sapiens, KM12C; how it was run: as §2
[9] = In vitro cytotoxicity in MDA-MB-435/lung met cell line; type: functional; details: Homo sapiens; how it was run: as §2
[10] = In vitro cytotoxicity in SN 12 PM6 cell line; type: functional, cell-based; details: Homo sapiens; how it was run: as §2
[11] = In vitro cytotoxicity in KM 12L4 cell line; type: functional, cell-based; details: Homo sapiens; how it was run: as §2
[12] = system: breast cancer cells (Homo sapiens); assay: In vitro cytotoxicity in Human breast tumor cells
[13] = species: Homo sapiens; assay: In vitro cytotoxicity against Human lung tumor cells; Not available.; type: functional; how it was run: as §1
[14] = species: Homo sapiens; assay: In vitro cytotoxicity in Human ovary tumor cells; type: functional; details: Female gonad; how it was run: as §1
[15] = system: Melanoma tumor cell line; assay: In vitro cytotoxicity against Human melanoma tumor cells.; type: functional, cell-based; how it was run: as §1

| Structure (SMILES) | IC50 [1] | IC50 [2] | IC50 [3] | IC50 [4] | IC50 [13] | IC50 [14] | IC50 [15] | other results |
| --- | --- | --- | --- | --- | --- | --- | --- | --- |
| O=[N+]([O-])c1ccc(/N=N/c2c3cc(O)ccc3c(NNc3ccc([N+](=O)[O-])cc3[N+](=O)[O-])c3cc(O)ccc23)c([N+](=O)[O-])c1 | Not Active | 1 µg/mL (≈ 1.67 µM) | 2.5 µg/mL (≈ 4.16 µM) | 3.9 µg/mL (≈ 6.5 µM) |  |  |  |  |
| O=[N+]([O-])c1ccc(/N=N/c2c3cccc(O)c3c(O)c3c(O)cccc23)c([N+](=O)[O-])c1 | Not Active | 0.12 µg/mL (≈ 0.285 µM) | 0.03 µg/mL (≈ 0.0714 µM) | 0.03 µg/mL (≈ 0.0714 µM) |  |  |  | IC50 [5]: 0.02 µg/mL (≈ 0.0476 µM); IC50 [6]: 0.02 µg/mL (≈ 0.0476 µM); IC50 [7]: 0.05 µg/mL (≈ 0.119 µM); IC50 [8]: 0.03 µg/mL (≈ 0.0714 µM); IC50 [9]: 0.03 µg/mL (≈ 0.0714 µM); IC50 [10]: 0.03 µg/mL (≈ 0.0714 µM); IC50 [11]: 0.02 µg/mL (≈ 0.0476 µM) |
| O=[N+]([O-])c1ccccc1NN=C(c1ccc(O)cc1)c1ccc(O)cc1 | Not Active |  |  | 4.7 µg/mL (≈ 13.5 µM) | Not Active |  |  | IC50 [12]: 3.9 µg/mL (≈ 11.2 µM) |
| C/C(=N\Nc1ccc([N+](=O)[O-])cc1)c1ccc(O)cc1 | Not Active |  | 5 µg/mL (≈ 18.4 µM) |  | Not Active | 6 µg/mL (≈ 22.1 µM) |  |  |
| CC(=O)Oc1cccc2c(/N=N/c3ccc([N+](=O)[O-])cc3[N+](=O)[O-])c3cccc(OC(C)=O)c3c(O)c12 |  | 0.1 µg/mL (≈ 0.198 µM) | 0.04 µg/mL (≈ 0.0793 µM) | 0.16 µg/mL (≈ 0.317 µM) |  | 0.3 µg/mL (≈ 0.595 µM) | 0.07 µg/mL (≈ 0.139 µM) | IC50 [5]: 0.041 µg/mL (≈ 0.0813 µM); IC50 [6]: 0.042 µg/mL (≈ 0.0833 µM); IC50 [10]: 0.021 µg/mL (≈ 0.0416 µM); IC50 [11]: 0.07 µg/mL (≈ 0.139 µM) |
| CC(=O)c1ccc2c(c1)/C(=N\Nc1ccc([N+](=O)[O-])cc1[N+](=O)[O-])c1ccc(C(C)=O)cc1-2 |  | > 5 µg/mL | > 5 µg/mL | 0.7 µg/mL (≈ 1.58 µM) |  | 0.9 µg/mL (≈ 2.03 µM) | 0.5 µg/mL (≈ 1.13 µM) |  |
| O=c1c2cccc3c2c(nn1-c1ccccc1[N+](=O)[O-])-c1ccccc1-3 |  | > 5 µg/mL | > 5 µg/mL | > 5 µg/mL |  | > 5 µg/mL | 0.4 µg/mL (≈ 1.17 µM) |  |
| O=[N+]([O-])c1ccc(NN=c2c3ccccc3oc3ccccc23)c([N+](=O)[O-])c1 |  | > 10 µg/mL | 0.04 µg/mL (≈ 0.106 µM) | 0.05 µg/mL (≈ 0.133 µM) |  | 0.05 µg/mL (≈ 0.133 µM) | > 10 µg/mL |  |
| O=[N+]([O-])c1ccc(NN=c2c3ccccc3[s+]([O-])c3ccccc23)c([N+](=O)[O-])c1 (configuration not stated) |  | > 10 µg/mL | > 10 µg/mL | > 10 µg/mL |  | > 10 µg/mL | > 10 µg/mL |  |
| CC(=O)Oc1ccc(C(=NNc2ccc([N+](=O)[O-])cc2[N+](=O)[O-])c2ccc(OC(C)=O)cc2)cc1 |  | > 10 µg/mL |  | > 10 µg/mL |  | > 10 µg/mL | > 10 µg/mL |  |
| O=[N+]([O-])c1ccc(NN=C(c2ccccc2O)c2ccccc2O)c([N+](=O)[O-])c1 |  | 6 µg/mL (≈ 15.2 µM) |  | 8 µg/mL (≈ 20.3 µM) |  | 5 µg/mL (≈ 12.7 µM) | > 5 µg/mL | IC50 [12]: 4.7 µg/mL (≈ 11.9 µM) |
| Oc1ccc(C(=NNc2ccccc2)c2ccc(O)cc2)cc1 |  | > 10 µg/mL |  | > 5 µg/mL |  | 6.2 µg/mL (≈ 20.4 µM) | 7 µg/mL (≈ 23 µM) | IC50 [12]: > 5 µg/mL |
| Nc1ccc2c(/N=N/c3ccc([N+](=O)[O-])cc3[N+](=O)[O-])c3ccccc3c(O)c2c1N | Not Active |  | 5 µg/mL (≈ 12 µM) | 5 µg/mL (≈ 12 µM) | Not Active | 6 µg/mL (≈ 14.3 µM) |  |  |
| CC(=O)Oc1cccc2c(/N=N/c3ccc([N+](=O)[O-])cc3[N+](=O)[O-])c3cccc(O)c3c(O)c12 |  |  | 0.05 µg/mL (≈ 0.108 µM) | 0.03 µg/mL (≈ 0.0649 µM) | Not Active | 0.4 µg/mL (≈ 0.865 µM) | 0.097 µg/mL (≈ 0.21 µM) |  |
| CC(=O)Oc1cccc2c1-c1nn(-c3ccccc3)c(=O)c3cccc(c13)C2=O | Not Active |  | > 5 µg/mL |  | Not Active | > 10 µg/mL |  |  |
| O=[N+]([O-])c1ccc(N/N=C(\c2ccc(O)cc2)c2ccc(Cl)cc2)c([N+](=O)[O-])c1 | Not Active |  |  | > 10 µg/mL | Not Active |  |  | IC50 [12]: 8.7 µg/mL (≈ 21.1 µM) |
| C=CCOc1cccc2c(/N=N/c3ccc([N+](=O)[O-])cc3[N+](=O)[O-])c3cccc(OC(C)=O)c3c(O)c12 | Not Active | 0.07 µg/mL (≈ 0.139 µM) | 0.1 µg/mL (≈ 0.199 µM) | 0.08 µg/mL (≈ 0.159 µM) |  |  |  |  |
| CN(C)c1ccc(C(=NNc2ccc([N+](=O)[O-])cc2[N+](=O)[O-])c2ccc(N(C)C)cc2)cc1 |  |  | 4.2 µg/mL (≈ 9.36 µM) | 10 µg/mL (≈ 22.3 µM) | Not Active |  | 5 µg/mL (≈ 11.1 µM) |  |
